# proKLK7 act = activators of human kallikrein-7 zymogen | purified proKLK7, EDANS-DABCYL substrate fluorescence; 100% is mature enzyme control, 0% vehicle | 0.9% of 370,000 active | activation, % at 7 µM;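 active = activation above the mean of all tested compounds plus 3 SD, computed per campaign excluding outliers beyond control limits, cut at about 13% in these data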
# Runt-SMMHC FRET = inhibitors of human RUNX1 Runt domain binding to CBFb-SMMHC | Q01196+Q13951 | Cerulean-Runt/Venus-CBFb-SMMHC FRET ratio 530/480, 1 h | inhibition, % at 20 µM | 0.74% of 220,000 active;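 active = mean inhibition across duplicate retests at 20 µM reaching about 50%, limit read from the data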;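 note: 0% = DMSO wells and 100% = wells with excess untagged CBFb-SMMHC; inhibitors lower the FRET ratio by blocking Runt binding to CBFb-SMMHC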
# Target sequence (Q01196 whole entry, looked up, the tested form may be a part): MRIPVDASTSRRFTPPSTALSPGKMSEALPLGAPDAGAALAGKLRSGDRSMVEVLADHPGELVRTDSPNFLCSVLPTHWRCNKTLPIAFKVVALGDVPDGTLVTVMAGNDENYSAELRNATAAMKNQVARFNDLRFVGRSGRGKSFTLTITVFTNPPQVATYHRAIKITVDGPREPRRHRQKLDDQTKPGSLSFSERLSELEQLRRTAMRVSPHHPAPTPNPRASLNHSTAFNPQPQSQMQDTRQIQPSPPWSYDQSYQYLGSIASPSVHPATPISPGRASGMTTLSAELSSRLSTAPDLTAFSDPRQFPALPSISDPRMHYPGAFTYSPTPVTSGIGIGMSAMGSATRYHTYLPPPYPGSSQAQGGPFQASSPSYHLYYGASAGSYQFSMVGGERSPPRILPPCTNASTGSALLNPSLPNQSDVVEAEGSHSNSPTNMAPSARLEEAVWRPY
# Target sequence (Q13951 whole entry, looked up, the tested form may be a part): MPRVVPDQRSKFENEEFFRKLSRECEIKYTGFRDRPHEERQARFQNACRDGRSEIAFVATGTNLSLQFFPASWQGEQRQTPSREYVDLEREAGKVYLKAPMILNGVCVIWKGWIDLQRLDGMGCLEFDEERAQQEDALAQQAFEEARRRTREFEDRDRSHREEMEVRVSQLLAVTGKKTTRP
# AI-2 QS modul = modulators of Vibrio harveyi AI-2 quorum sensing system. Vibrio harveyi JMH597 AI-2 luminescence/OD600 ratio, 9 h; stronger effect = lower value; strain lacks LuxN and CqsS sensors; 0 = neutral-control median. 0.4% of 300,000 active. AID 2094. activity change, % at 7.5 µM; in the data active = activity change below about -75%, passing the limit was not always enough;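 note: luminescence divided by OD600 gain over 9 h not by final OD600 alone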
# Runt-CBFb FRET = Runt domain-CBFb interaction inhibition; AID 1496; inhibition, % at 20 µM; Cerulean-Runt/Venus-CBFb FRET ratio 530/480, 1 h; 0.46% of 220,000 active;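 active = inhibition over about 50% at 20 µM in the single-dose screen, limit read from the data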;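 note: 0% = DMSO wells and 100% = excess unlabeled CBFb competitor control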
#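 Reagent – Venus-CBFb binding partner, 100 nM · Assay system – Cerulean-tagged RUNX1 Runt domain (FRET donor) fusion protein · Input – 100 nM per protein · Incubation – two 1 h room-temperature incubations shielded from light · Measured by – FRET fluorescence · Medium – Tris buffer pH 7.5 with salts and BSA · Benchmarks – unlabeled CBFb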
# Wee1 degr inh = inhibitors of human Wee1 degradation; reporter increase, % at 5 µM; HeLa Luc-Wee1K328M stability, luciferase luminescence; 100% = proteasome inhibitor MG132 effect; 1.2% of 220,000 active; AID 1321; P30291;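 active = activation above the mean of all tested compounds plus 3 SD, set per screening run, cut at about 8.8% in these data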;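 note: cells exposed to compound for 20 h before luminescence read; 0% = DMSO alone and 100% = MG132 at 30 µM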
# RanGTP-Impb inh = disruptors of Ran-importin-beta complex formation – biochemical, FRET, CFP-Ran, YFP-importin-beta, homogeneous, primary screen; AID 2216; cell-free CFP-Ran/YFP-importin-beta FRET ratio; 1.1% of 300,000 active; inhibition, % (concentration not given with the values);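 active = more than half of the replicate wells show a fall in the fluorescence ratio signal beyond about 16%, limit read from the data, passing the limit was not always enough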;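 note: 0% = DMSO wells and 100% = Ran loaded with GDP instead of GTP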
# YIC FRET counter = counter-screen for RanGTP-importin-beta inhibitors: YIC FRET probe; 40% of 1,000 active; shares compounds with RanGTP-Impb inh; Purified YIC probe, intramolecular FRET ratio YFP/CFP; IC50, µM;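 active = fitted half-maximal inhibitory concentration no more than tenfold above the top dose tested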
# Active calls of the source: *; i = inactive; . = no result shown. Hits are enriched below; roughly 2.9% of the tested compounds scored in any of these assays.
SMILES,proKLK7 act,Runt-SMMHC FRET,AI-2 QS modul,Runt-CBFb FRET,Wee1 degr inh,RanGTP-Impb inh,YIC FRET counter
O=C(NCC1CCCCC1)c1csc([C@@H]2C[C@H](O)[C@@H](CO)O2)n1,1,.,.,.,.,.,.
O=C(Nc1oc2ccccc2c(=O)c1-c1ccc(Cl)cc1)c1ccco1,0,.,41,.,.,2,.
CC1(C)CCC(=O)C=C1Nc1ccc(F)c(Cl)c1,0,.,18,.,.,26*,>50
Cc1onc(-c2ccc(Cl)cc2)c1-c1ccn(S(=O)(=O)c2cccc(Cl)c2)n1,0,.,.,.,.,.,.
Cc1ccc(-c2oc3ccccc3c(=O)c2O)cc1,1,1,5,16,4,22*,17*
Cc1ccc(-c2oc3ccccc3c(=O)c2OCC(=O)O)cc1,0,0,37,-3,1,2,.
Cc1ccc(-n2c(C)cc(C(=O)OCC(=O)N(C)C3CCS(=O)(=O)C3)c2C)cc1 (configuration not stated),-1,3,10,1,-3,3,.
Oc1ccccc1/C=N/Nc1cc(N2CCCC2)nc(N2CCCC2)n1,-1,-2,18,-3,-3,29*,>50
NNC(=O)c1cc2nc(-c3cccs3)cc(C(F)(F)F)n2n1,-10,3,40,2,2,27*,>50
Cc1ccc(C(=O)Nc2ncc(Cc3ccc(F)cc3)s2)o1,1,3,-20,-2,1,28*,>50
CCCCn1c(SCC(=O)NCc2ccccc2)nc2ccc(N3CCOCC3)cc2c1=O,0,-7,2,3,2,-3,.
Cc1ccc(CCNC(=O)CNC(=O)c2cccs2)cc1,0,1,-6,-1,3,-3,.
CCCc1c2ccccc2nc2ccccc12,-2,52*,8,19,0,21*,9.6*
COC(=O)c1cc(NC(=O)c2ccc([N+](=O)[O-])cc2)c(=O)oc1C,1,2,-10,10,-1,18*,>50
COC(=O)Cc1nnn2c1[C@@H](C)[C@@H](c1ccccc1Br)O[C@@H](C)C2,0,.,.,.,.,.,.
CC(C)c1ccc(CN2CCC(Oc3ccc(C(=O)N4CCCC4)cc3)CC2)cc1,1,.,14,.,.,21*,>50
CCOc1ccccc1NC(=O)Cn1c(=O)n(-c2ccc(OC)cc2OC)c(=O)c2c(C)c(C(=O)N(CC)CC)sc21,0,-3,12,-9,-1,2,.
O=C(Nc1ccnc(-c2ccncc2)n1)c1ccc(Cl)cc1,0,-7,20,2,-2,23*,>50
C=CCn1c(SCC(=O)N2CCCCC2)nnc1-c1ccncc1,0,-2,18,0,3,36*,>50
Cc1sc2c(c1C)C(=O)NC(c1ccccc1F)N2 (configuration not stated),-1,8,20,36,2,24*,>50
CCCc1cc(=O)n2[nH]c(-c3ccc(Cl)cc3)cc2n1,0,.,20,.,.,1,.
CC1CCCN(CCCOc2ccccc2-c2ccccc2)C1 (configuration not stated),-1,3,12,-3,3,-2,.
Cc1ccc(N/C=C/C(=O)c2ccc(C)cc2)cc1,0,-1,8,2,2,-2,.
Cc1ccc(C(=O)Nc2c(-c3ccc(Cl)cc3)[nH][nH]c2=O)cc1,-1,.,.,.,.,.,.
CC1Cc2cc(/C(O)=C3/C(=O)C(=O)N(Cc4ccncc4)C3c3ccc(N(C)C)cc3)ccc2O1 (configuration not stated),0,.,44,.,.,22*,>50
C/C(=C\C(=O)C(F)(F)F)Nc1ccc(C(F)(F)F)cc1,0,3,42,0,-1,20*,>50
Cc1cc(C(=O)COC(=O)c2nc3nccc(C)n3n2)c(C)n1CC1CCCO1 (configuration not stated),0,-4,24,0,-2,21*,>50
N#Cc1cc2c(ccc3ccccc32)oc1=O,-102,87,15,85*,-3,38*,>26

# Screening data (PubChem)
